A short description of test [1]: Antiinflammatory activity against human primary chondrocytes assessed as inhibition of IL-1beta-induced NO production at 200 ug/ml after 30 mins by Griess method relative to IL-1beta treated control; values are per cent of control. Particulars: 0.5 h. Background: Griess reagent forms a coloured azo dye with nitrite.
Test [2] has as its target T1, c-Jun N-terminal kinase, JNK (Homo sapiens) (UniProt P45983+P53779+P45984). In words: Inhibition of IL-1beta-induced JNK phosphorylation in human primary chondrocytes at 200 ug/ml by Western blotting analysis relative to IL-1beta treated control. Particulars: values are per cent of control. It is filed as cell-based. A general note: In western blotting, separated proteins are transferred to a membrane and probed.

In test [3] the test system is C28/I2. In words: Inhibition of NFkappaB activation in human C28/I2 cells assessed as reduction of IL-1beta-induced IkappaBalpha phosphorylation at 200 ug/ml after 30 mins by Western blotting analysis relative to IL-1beta treated control; values are per cent of control.
Test [4] is filed under the species Homo sapiens. Nature of the test: Antiinflammatory activity against human primary chondrocytes assessed as inhibition of IL-1beta-induced iNOS protein expression level after 30 mins by Western blotting analysis relative to IL-1beta treated control. Format: functional. Summed up:
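Serum-starved primary human chondrocytes pretreated 30 min with compound in DMSO (≤0.1% final), then IL-1β 10 ng/mL for 24 h. Total extracts immunoblotted with mouse monoclonal anti-human iNOS and detected by chemifluorescence. Band intensity normalized to β-tubulin or actin and expressed relative to IL-1β alone. Mean ± SEM, ≥4 independent experiments; paired t test.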

The target of test [5] is MAP kinase p38 (Homo sapiens) (UniProt O15264+Q15759+Q16539+P53778). In words: Inhibition of IL-1beta-induced p38 MAPK phosphorylation in human primary chondrocytes at 200 ug/ml by Western blotting analysis relative to IL-1beta treated control. Format: cell-based.
For test [6], the species on record is Homo sapiens. In words: Antiinflammatory activity against human primary chondrocytes assessed as inhibition of IL-1beta-induced NO production at 10 to 25 ug/ml after 30 mins by Griess method. Format: functional.
Test [7] is described as follows: Antiinflammatory activity against human primary chondrocytes assessed as IL-1beta-induced iNOS protein expression level after 30 mins by Western blotting analysis relative to IL-1beta treated control.
For test [8], the target named is T1, c-Jun N-terminal kinase, JNK (Homo sapiens). Nature of the test: Inhibition of JNK activation in human primary chondrocytes assessed as reduction of IL-1beta-induced MMP1 mRNA expression at 200 ug/ml by quantitative RT-PCR analysis relative to IL-1beta treated control. Format: cell-based. Put shortly: (§1)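 Serum-starved primary human chondrocytes exposed 12 h to IL-1β 10 ng/mL with or without 200 μg/mL compound, the compound added 30 min before the stimulus. MMP-1 and MMP-13 mRNA quantified by RT-PCR and expressed versus IL-1β-treated cells. Mean ± SEM of at least four independent experiments; paired t test.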

For test [9], the species on record is Homo sapiens. In words: Antiinflammatory activity against human primary chondrocytes assessed as inhibition of IL-1beta-induced NO production after 30 mins by Griess method. It is filed as functional.
The species entered for test [10] is Homo sapiens. Nature of the test: Inhibition of NFkappaB activation in human primary chondrocytes assessed as reduction of IL-1beta-induced MMP13 mRNA expression at 200 ug/ml by quantitative RT-PCR analysis relative to IL-1beta treated control. Format: cell-based. Summed up:
as §1

A short description of test [11]: Chondroprotective activity in human primary chondrocytes assessed as effect on IL-1beta-induced collagen2/1 mRNA expression at 200 ug/ml by quantitative RT-PCR analysis relative to IL-1beta treated control. Format: functional. Summed up:
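Primary human chondrocytes treated 24 h with IL-1β 10 ng/mL with or without 200 μg/mL compound after a 30 min pretreatment; TIMP-1, collagen I and collagen II mRNA measured by RT-PCR relative to IL-1β-only cells. The collagen II/collagen I mRNA ratio served as a differentiation index. Mean ± SEM of ≥4 independent experiments; paired t test.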

Test [12] is filed under the species Homo sapiens. Nature of the test: Antiinflammatory activity against human primary chondrocytes assessed as inhibition of IL-1beta-induced iNOS mRNA expression after 30 mins by Western blotting analysis relative to IL-1beta treated control. It is filed as functional.
Test [13] relates to C28/I2. In words: Inhibition of NFkappaB activation in human C28/I2 cells assessed as reduction of IL-1beta-induced protein-DNA complex formation at 200 ug/ml after 30 mins by ELISA relative to IL-1beta treated control. It is filed as cell-based. Put shortly: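 C28/I2 cells pretreated 30 min ± 200 μg/mL compound, then IL-1β 10 ng/mL for 30 min. Nuclear extracts incubated with biotinylated NF-κB consensus oligonucleotide in a colorimetric ELISA-type binding assay; absorbance taken as amount of active NF-κB–DNA complexes. Specificity checked with 10-fold molar excess of unlabeled wild-type or mutant oligonucleotide. Mean ± SEM, four experiments.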

In test [14] the target is T1, c-Jun N-terminal kinase, JNK (Homo sapiens). In words: Inhibition of JNK activation in human primary chondrocytes assessed as reduction of IL-1beta-induced MMP13 mRNA expression at 200 ug/ml by quantitative RT-PCR analysis relative to IL-1beta treated control. It is filed as cell-based. Put shortly: as §1
The species entered for test [15] is Homo sapiens. Nature of the test: Inhibition of NFkappaB activation in human primary chondrocytes assessed as reduction of IL-1beta-induced MMP1 mRNA expression at 200 ug/ml by quantitative RT-PCR analysis relative to IL-1beta treated control. It is filed as cell-based. Put shortly:
as §1

Structures are written as SMILES. Activity calls are given as the source filed them. The calls are words filed in the database; no cut-off is given here.

Consider `CC1=CC[C@H]2C[C@@H]1C2(C)C`, for which the level, % of control at 200 µg/mL in test [1] is 58.1%. The response, % of control in test [2] stood at 65.8%. Also, in [3], the level, % of control stood at 58.4%. Also, the inhibition entry in test [4] is “Active”. Moreover, in [5], the inhibition result was “inactive”.

With `C=C1C(O)CC2CC1C2(C)C` (configuration not stated), in test [6], the inhibition entry was “inactive”.

In the case of `CC1(C)C2CC=C(CO)C1C2` (configuration not stated), the inhibition result in [6] is “inactive”.

With `CC1(C)[C@@H]2CC=C(C=O)[C@H]1C2`, the inhibition entry in test [6] was “inactive”.

For the compound `CC1(C)[C@H]2CC[C@@H](CO)[C@H]1C2`, the inhibition entry in [6] is “inactive”.

Consider `CC1=C[C@@H](O)[C@@H]2C[C@@H]1C2(C)C`, for which the inhibition result in test [6] was “inactive”.

Turning to `C[C@H]1CC[C@H]2C[C@@H]1C2(C)C`, the inhibition entry in [6] is “inactive”. In addition, in [4], the inhibition entry is “Active”.

For `CC1=CCC2CC1C2(C)C` (racemic) [ALPHA-PINENE], the level, % of control at 200 µg/mL in test [1] was determined as 40.6%.

On to `C=C1CCC2CC1C2(C)C` (racemic) [BETA-PINENE], for which the level, % of control at 200 µg/mL in test [1] was determined as 76.8%.

With `CC1=CC[C@@H]2C[C@H]1C2(C)C` [1R-(+)-ALPHA-PINENE], in test [1], the level, % of control at 200 µg/mL stood at 31.5%. For the same compound, the response, % of control in test [2] was 51.3%. Moreover, the Activity in [7] stood at 24.4%. Also, the inhibition result in test [8], in [10], in [12], in [13], in test [14] and in test [15] was “Active” in each case. In test [9], the inhibition entry was “Dose-dependent effect”. Further, the level, % of control in test [3] was 33.6%. Also, the “fold change (FC)” value in test [11] turned out to be 2.6. For the same compound, in test [5], the inhibition result is “inactive”.
